This is an account of results in ChEMBL document CHEMBL1133476, “Nitrosothiol esters of diclofenac: synthesis and pharmacological characterization as gastrointestinal-sparing prodrugs” (J Med Chem, 2000).

Each structure is given as a SMILES string.

The species entered for data set [1] is Rattus norvegicus. Briefly: Gastric toxicity was measured in rats. The conditions noted are these: in vivo. The format is organism-based. The essentials:
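Male Sprague-Dawley rats (180-200 g), fasted 24 h with water ad libitum. Single gavage of 100 µmol/kg at 5 mL/kg in 0.5% methocel/5% or 50% PEG-400, 5-10 rats/group. Fasting continued for 18 h, then CO₂ euthanasia. Stomach lesions scored in mm; mean ± SEM.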

Data set [2] concerns Mus musculus. Briefly: Level of plasma diclofenac in mice after oral administration of 20 umol/kg of prodrug. The format is ADME, organism-based. As to conditions: in vivo. The gist of the method:
(§1)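 Male CD-1 mice, fasted overnight (≈17 h), given 20 µmol/kg orally by gavage as a suspension in 0.5% methocel/5% or 50% PEG-400. Ketamine/xylazine anesthesia, then cardiac-puncture heparinized blood at 30, 60 and 120 min, a separate group per time point. Plasma diclofenac measured by HPLC with UV detection against authentic standard, meclofenamic acid internal standard.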

Data set [3] can be described thus: Activity ratio is the percent inhibition in writhing test at 100 umol/kg, po to that of diclofenac at 100 umol/kg, po administration. Type of data set: functional. The essentials: (§2)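 Male CD-1 mice (20-25 g), fasted overnight (≈17 h) with water ad libitum. Oral gavage of 100 µmol/kg as a suspension in 0.5% methocel with 5% or 50% PEG-400, 2.5 mL/kg, at least 9 mice/group. PBQ 2 mg/kg ip at 1 h after dosing; writhes counted over 5 min, starting 5 min after PBQ. Read-out is % inhibition of writhing vs vehicle; ratio = % inhibition with the test article / % inhibition with diclofenac, both at 100 µmol/kg po.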

For data set [4], the species on record is Mus musculus. Briefly: Analgesic effect measured as % inhibition in PBQ-induced writhing test in mice. The arrangement: concentration or dose not given beside the values. Type of data set: functional. The gist of the method:
as §2

The nature of data set [5]: Activity ratio is the percent inhibition of paw volume increase at 100 umol/kg, po to that of diclofenac at 100 umol/kg, po administration. The format is functional. The essentials:
(§3)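 Male Sprague-Dawley rats (200-250 g), fasted overnight (≈17 h) with water ad libitum. Dosed 100 µmol/kg by gavage at 5 mL/kg in 0.5% methocel/5% or 50% PEG-400, at least 5 rats/group. At 1 h, 50 µL of 1% carrageenan injected subplantar into the right […] paw. Paw volume read by water displacement at 0 and 3 h. Result is % inhibition of the volume increase; ratio relative to diclofenac at the same dose.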

In data set [6] the test system is Rattus norvegicus. Briefly: Antiinflammatory effect measured as % inhibition in carrageenan induced paw edema test in rat. Type of data set: functional. The essentials: as §3
The test system of data set [7] is Mus musculus. Briefly: Level of plasma diclofenac in mice after oral administration. Type of data set: ADME, organism-based. The conditions noted are these: in vivo. The gist of the method: as §1

In data set [1], `O=C(Cc1ccccc1Nc1c(Cl)cccc1Cl)OCC1(S)CCCCC1` had a Gastric lesion score of 6.7 mm.

The compound `CN(CCCOC(=O)Cc1ccccc1Nc1c(Cl)cccc1Cl)CC1(S)CCCCC1` registered a Gastric lesion score in data set [1] of 28.3 mm.

Take `CN(CCOC(=O)Cc1ccccc1Nc1c(Cl)cccc1Cl)CC1(S)CCCCC1`: the Gastric lesion score in data set [1] came to 10.2 mm.

With `CCN(CCCOC(=O)Cc1ccccc1Nc1c(Cl)cccc1Cl)CC1(SN=O)CCCCC1`, the Concentration_Plasma in data set [2] came out at 4.5 nM ml-1.

As to `CC(C)(COC(=O)Cc1ccccc1Nc1c(Cl)cccc1Cl)SN=O`, the Ratio in data set [3] was determined as 0.4. The Inhibition in data set [4] amounted to 32%. For the same compound, in data set [2], the Concentration_Plasma is on record as 19.8 nM ml-1. In data set [1], this compound displayed a Gastric lesion score of 0.7 mm.

For the compound `CN(CCCCOC(=O)Cc1ccccc1Nc1c(Cl)cccc1Cl)CC1(SN=O)CCCCC1`, in data set [2], the Concentration_Plasma came out at 5.9 nM ml-1.

Turning to `CN(CCCCCOC(=O)Cc1ccccc1Nc1c(Cl)cccc1Cl)CC1(SN=O)CCCCC1`, the Concentration_Plasma in data set [2] is on record as 2.4 nM ml-1.

Take `O=NSC1(COC(=O)Cc2ccccc2Nc2c(Cl)cccc2Cl)CCCCC1`: the Ratio in data set [3] amounted to 0.7. In addition, the Inhibition in data set [4] is 58%. Further, in data set [2], the Concentration_Plasma stood at 15.3 nM ml-1. The Gastric lesion score in data set [1] is 2 mm.

Consider `O=NSC1(CN(CCCOC(=O)Cc2ccccc2Nc2c(Cl)cccc2Cl)Cc2ccccc2)CCCCC1`, for which the Concentration_Plasma in data set [2] was 6.8 nM ml-1.

With `CN(CCCOC(=O)Cc1ccccc1Nc1c(Cl)cccc1Cl)CC1(SN=O)CCCCC1`, the Ratio in data set [3] amounted to 0.6; in data set [5] it was 1.1. Moreover, the results for the Inhibition in data set [4] and in data set [6] were 53% and 58%, respectively. Moreover, the Concentration_Plasma in data set [2] is listed as 7.4 nM ml-1. In data set [1], the Gastric lesion score was 0.7 mm.

As for `CCC(CC)(COC(=O)Cc1ccccc1Nc1c(Cl)cccc1Cl)SN=O`, the Ratio in data set [3] is on record as 1.1. This compound displayed an Inhibition in data set [4] of 95%. The Concentration_Plasma in data set [2] is 13.4 nM ml-1. In data set [1], this compound showed a Gastric lesion score of 0.4 mm.

For `CN(CCOC(=O)Cc1ccccc1Nc1c(Cl)cccc1Cl)CC1(SN=O)CCCCC1`, the results for the Ratio in data set [3] and in data set [5] were 0.8 and 1, respectively. In addition, the Inhibition in data set [4] came out at 70%; in data set [6], 55%. For the same compound, in data set [2], the Concentration_Plasma amounted to 5.5 nM ml-1. The same compound came in with a Gastric lesion score in data set [1] of 1.1 mM.

In the case of `O=C([O-])Cc1ccccc1Nc1c(Cl)cccc1Cl.[Na+]` [DICLOFENAC SODIUM], the Concentration_Plasma in data set [7] is recorded as 23.9 nM ml-1.

In the case of `O=C(O)Cc1ccccc1Nc1c(Cl)cccc1Cl` [DICLOFENAC], the values for the Inhibition in data set [4] and in data set [6] were 84% and 53%, respectively.
